For one data set, the system named is Hs68. Put plainly: Cytotoxicity against human HS68 cells at 25 to 200 uM after 48 hrs by SRB assay. It counts as cell-based. Conditions: hs68, 48 h. The method, boiled down: (§1)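 Cells exposed to each compound for 48 h; growth measured by sulforhodamine B staining. Compounds dissolved in DMSO, then diluted into growth medium. Cisplatin served as positive control. IC50 values derived from the SRB read-out.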
Background: Sulforhodamine B stains cellular protein and so reports cell mass.

Another data set deals with A549. As to the kind of experiment: Cytotoxicity against human A549 cells after 48 hrs by SRB assay. The format is functional, cell-based. The conditions noted are these: A549, 48 h. The method, boiled down:
as §1

The next data set has as its system MDA-MB-231. As to the kind of experiment: Cytotoxicity against human MDA-MB-231 cells after 48 hrs by SRB assay. It counts as functional, cell-based. The conditions noted are these: MDA-MB-231, 48 h. In a few lines: as §1

Molecules are shown by their SMILES.

For the compound `C=C(CC[C@@H](C)[C@H]1CC[C@H]2C3=C(C(=O)C[C@]12C)[C@@]1(C)CC[C@@H](O)[C@](C)(O)[C@@H]1C[C@@H]3O)[C@@H](C)C(=O)O`, in the data set on Hs68, the Activity result is “Non-toxic”.

As for `C[C@@H]1[C@H](O)CC[C@]2(C)C3=C(C(=O)C[C@@H]12)[C@@H]1CC[C@H]([C@H](C)CCO)[C@@]1(C)[C@@H](O)C3=O`, the Activity result in the data set on Hs68 is given as “Non-toxic”.

As for `CC(=O)CC[C@@H](C)[C@H]1CC[C@H]2C3=C(C(=O)C[C@]12C)[C@@]1(C)CCC(=O)[C@@H](C)[C@@H]1CC3=O`, the Activity entry with Hs68 was “Non-toxic”. The IC50 is 65.9 µM in the data set on A549 and 45.5 µM in the data set with MDA-MB-231.

With `C/C(C=O)=C(/C)CC[C@@H](C)[C@H]1CC[C@H]2C3=C(C(=O)C[C@]12C)[C@@]1(C)CCC(=O)[C@@H](C)[C@@H]1CC3`, the Activity entry with Hs68 was “Non-toxic”.

As to `C/C(C=O)=C(\C)CC[C@@H](C)[C@H]1CC[C@H]2C3=C(C(=O)C[C@]12C)[C@@]1(C)CCC(=O)[C@@H](C)[C@@H]1CC3`, the Activity entry in the data set on Hs68 is recorded as “Non-toxic”.

For the compound `C=C(CC[C@@H](C)[C@H]1CC[C@H]2C3=C(C(=O)C[C@]12C)[C@@]1(C)CCC(=O)[C@](C)(O)[C@@H]1C[C@@H]3O)[C@H](C)C(=O)O`, the Activity entry with Hs68 is listed as “Non-toxic”. Moreover, the half-maximal inhibitory concentration (IC50) stood at 80.2 µM in the data set on A549 and 58.6 µM with MDA-MB-231.

As for `C=C(CC[C@@H](C)[C@H]1CC[C@H]2C3=C(C(=O)C[C@]12C)[C@@]1(C)CCC(=O)[C@](C)(O)[C@@H]1C[C@@H]3O)[C@@H](C)C(=O)O`, the Activity result in the data set with Hs68 is “Non-toxic”. Besides, the results for the concentration for half-maximal inhibition (IC50) in the data set on A549 and in the data set with MDA-MB-231 were 66.3 µM and 67.2 µM, respectively.

Consider `C=C(CC[C@@H](C)[C@H]1CC[C@H]2C3=C(C(=O)C[C@]12C)[C@@]1(C)CCC(=O)[C@](C)(O)[C@@H]1C[C@@H]3O)[C@H](C)C(=O)OC`, for which, in the data set with Hs68, the Activity entry is “Non-toxic”. Also, the IC50 in the data set with A549 is 73.2 µM; in the data set with MDA-MB-231 it was 76.8 µM.

On to `C=C(CC[C@@H](C)[C@H]1CC[C@H]2C3=C(C(=O)C[C@]12C)[C@@]1(C)CCC(=O)[C@](C)(O)[C@@H]1C[C@@H]3O)[C@@H](C)C(=O)OC`, for which the Activity result in the data set on Hs68 is recorded as “Non-toxic”. Moreover, the IC50 amounted to 93.2 µM in the data set with A549 and 71.5 µM in the data set on MDA-MB-231.

On to `C=C(CC[C@@H](C)[C@H]1CC[C@H]2C3=C(C(=O)[C@H](O)[C@]12C)[C@@]1(C)CCC(=O)[C@@H](C)[C@@H]1CC3=O)[C@@H](C)C(=O)O`, for which, in the data set on Hs68, the Activity entry is “Non-toxic”.

With `C=C(CC[C@@H](C)[C@H]1CC[C@H]2C3=C(C(=O)[C@H](O)[C@]12C)[C@@]1(C)CCC(=O)[C@@H](C)[C@@H]1CC3=O)[C@H](C)C(=O)O`, the Activity result with Hs68 was “Non-toxic”. Moreover, the IC50 is 84.4 µM with A549 and 71.3 µM in the data set on MDA-MB-231.

In the case of `C=C(CC[C@@H](C)[C@H]1CC[C@H]2C3=C(C(=O)C[C@]12C)[C@@]1(C)CC[C@H](O)[C@@H](C)[C@@H]1C[C@@H]3O)[C@H](C)C(=O)O`, the Activity result in the data set with Hs68 was “Non-toxic”.

Turning to `C=C(CC[C@@H](C)[C@H]1CC[C@H]2C3=C(C(=O)C[C@]12C)[C@@]1(C)CC[C@H](O)[C@@H](C)[C@@H]1C[C@@H]3O)[C@@H](C)C(=O)O`, in the data set on Hs68, the Activity result was “Non-toxic”.

Take `C=C(CC[C@@H](C)[C@H]1CC[C@H]2C3=C(C(=O)[C@H](O)[C@]12C)[C@@]1(C)CC[C@@H](O)[C@@H](C)[C@@H]1CC3=O)[C@@H](C)C(=O)O`: the Activity result in the data set on Hs68 was “Non-toxic”. Further, the IC50 worked out at 22 µM in the data set with A549 and 23.7 µM in the data set with MDA-MB-231.

In the case of `C=C(CC[C@@H](C)[C@H]1CC[C@H]2C3=C(C(=O)[C@H](O)[C@]12C)[C@@]1(C)CC[C@@H](O)[C@@H](C)[C@@H]1CC3=O)[C@H](C)C(=O)O`, the Activity result in the data set on Hs68 is given as “Non-toxic”. Further, the half-inhibitory concentration (IC50) was determined as 32.8 µM with A549 and 38.6 µM with MDA-MB-231.

`C=C(CC[C@@H](C)[C@H]1CC[C@H]2C3=C(C(=O)C[C@]12C)[C@@]1(C)CCC(=O)[C@@H](C)[C@@H]1CC3=O)[C@@H](C)C(=O)O`: the Activity result with Hs68 was “Non-toxic”. The IC50 worked out at 41.4 µM in the data set on A549 and 33.4 µM in the data set on MDA-MB-231.

On to `C=C(CC[C@@H](C)[C@H]1CC[C@H]2C3=C(C(=O)C[C@]12C)[C@@]1(C)CCC(=O)[C@@H](C)[C@@H]1C[C@@H]3O)[C@H](C)C(=O)O`, for which, in the data set on Hs68, the Activity entry was “Non-toxic”. For the same compound, the figures for the 50% inhibitory concentration (IC50) in the data set on A549 and in the data set with MDA-MB-231 were 76.2 µM and 74.2 µM, respectively.

In the case of `C=C(CC[C@@H](C)[C@H]1CC[C@H]2C3=C(C(=O)C[C@]12C)[C@@]1(C)CCC(=O)[C@@H](C)[C@@H]1C[C@@H]3O)[C@@H](C)C(=O)O`, the Activity result with Hs68 is on record as “Non-toxic”. Further, the concentration for half-maximal inhibition (IC50) in the data set on A549 was 33.1 µM; in the data set with MDA-MB-231, 25.1 µM.

Take `C=C(CC[C@@H](C)[C@H]1CC[C@H]2C3=C(C(=O)C[C@]12C)[C@@]1(C)CC[C@@H](O)[C@](C)(O)[C@@H]1C[C@@H]3O)[C@H](C)C(=O)O`: in the data set on Hs68, the Activity entry is on record as “Non-toxic”.

`C=C(CC[C@@H](C)[C@H]1CC=C2C3=C(C(=O)C[C@@]21C)[C@@]1(C)CCC(=O)[C@@H](C)[C@@H]1C[C@@H]3O)C(C)C(=O)O` (some centres not stated): in the data set on Hs68, the Activity entry was “Non-toxic”. The IC50 in the data set on A549 worked out at 40.6 µM; with MDA-MB-231, 31.6 µM.

For the compound `C=C(CC[C@@H](C(=O)O)[C@H]1C[C@H](O)[C@@]2(C)C3=CC[C@H]4C(C)(C)[C@@H](O)CC[C@]4(C)C3=CC[C@]12C)C(C)C`, the Activity entry in the data set with Hs68 was “Non-toxic”.

Regarding `C=C(CC[C@@H](C(=O)O)[C@H]1C[C@H](O)[C@@]2(C)C3=CC[C@H]4C(C)(C)C(=O)CC[C@]4(C)C3=CC[C@]12C)C(C)C`, in the data set with Hs68, the Activity result was “Non-toxic”.

`C=C(CC[C@@H](C(=O)O)[C@H]1C[C@H](OC(C)=O)[C@@]2(C)C3=CC[C@H]4C(C)(C)[C@@H](O)CC[C@]4(C)C3=CC[C@]12C)C(C)C`: in the data set with Hs68, the Activity entry is reported as “Non-toxic”.

As for `C=C(CC[C@@H](C)[C@H]1CC[C@H]2C3=C(C(=O)C[C@]12C)[C@@]1(C)CCC(=O)[C@@H](C)[C@@H]1CC3)C(C)C(=O)O` (some centres not stated) [ANTCIN A], the Activity result in the data set with Hs68 is listed as “Non-toxic”. Also, the IC50 in the data set with A549 came out at 39.4 µM; in the data set on MDA-MB-231, 29.6 µM.

Take `C=C(CC[C@@H](C)[C@H]1CC[C@H]2C3=C(C(=O)C[C@]12C)[C@@]1(C)CCC(=O)[C@@H](C)[C@@H]1CC3=O)[C@H](C)C(=O)O` [ANTCIN B]: the Activity result in the data set on Hs68 was “Non-toxic”. In addition, the IC50 turned out to be 57.4 µM in the data set on A549 and 44 µM in the data set with MDA-MB-231.

For the compound `C=C(CC[C@@H](C)[C@H]1CC[C@H]2C3=C(C(=O)[C@H](O)[C@]12C)[C@@]1(C)CC[C@@H](O)[C@@H](C)[C@@H]1C[C@@H]3O)C(C)C(=O)O` (some centres not stated) [CAMPHORATIN A], the Activity entry in the data set with Hs68 is “Non-toxic”. Moreover, the IC50 was determined as 92.1 µM in the data set with A549 and 93.5 µM with MDA-MB-231.

On to `C=C(CC[C@@H](C)[C@H]1CC[C@H]2C3=C(C(=O)C[C@]12C)[C@@]1(C)CC[C@@H](O)[C@](C)(O)[C@@H]1CC3=O)C(C)C(=O)O` (some centres not stated) [CAMPHORATIN C], for which, in the data set with Hs68, the Activity result is reported as “Non-toxic”. Besides, the 50% inhibitory concentration (IC50) with A549 was determined as 48.8 µM; in the data set on MDA-MB-231, 62.8 µM.

Take `C=C(CC[C@@H](C(=O)O)[C@H]1CC[C@@]2(C)C3=CC[C@H]4C(C)(C)[C@@H](O)CC[C@]4(C)C3=CC[C@]12C)C(C)C` [DEHYDROEBURICOIC ACID]: the Activity result in the data set with Hs68 was “Non-toxic”.

With `C=C(CC[C@@H](C(=O)O)[C@H]1CC[C@@]2(C)C3=C(CC[C@]12C)[C@@]1(C)CC[C@H](O)C(C)(C)[C@@H]1CC3)C(C)C` [EBURICOIC ACID], the Activity entry with Hs68 was “Non-toxic”.

Take `C=C(CC[C@@H](C(=O)O)[C@H]1C[C@H](O)[C@@]2(C)C3=C(CC[C@]12C)[C@@]1(C)CC[C@H](O)C(C)(C)[C@@H]1CC3)C(C)C` [SULFURENIC ACID]: in the data set on Hs68, the Activity entry is given as “Non-toxic”.

One may read the IC50 as the midpoint of a concentration-inhibition curve. The low end stands for greater potency, the high end for weaker potency.

The values are drawn from ChEMBL document CHEMBL3102740, “Antcamphins A-L, ergostanoids from Antrodia camphorata” (J Nat Prod, 2014).
